Results on six compounds are retold here after ChEMBL document CHEMBL1126670, “Cyclic peptides as selective tachykinin antagonists” (J Med Chem, 1993).

Structures are written as SMILES. Where a SMILES comes first, the peptide text is derived from it.

Holding throughout (details): read-out: pA2 (converted)
For one test, the target named is T1, Substance-K receptor (Rattus norvegicus, UniProt P16610).
T1 sequence (P16610 whole entry): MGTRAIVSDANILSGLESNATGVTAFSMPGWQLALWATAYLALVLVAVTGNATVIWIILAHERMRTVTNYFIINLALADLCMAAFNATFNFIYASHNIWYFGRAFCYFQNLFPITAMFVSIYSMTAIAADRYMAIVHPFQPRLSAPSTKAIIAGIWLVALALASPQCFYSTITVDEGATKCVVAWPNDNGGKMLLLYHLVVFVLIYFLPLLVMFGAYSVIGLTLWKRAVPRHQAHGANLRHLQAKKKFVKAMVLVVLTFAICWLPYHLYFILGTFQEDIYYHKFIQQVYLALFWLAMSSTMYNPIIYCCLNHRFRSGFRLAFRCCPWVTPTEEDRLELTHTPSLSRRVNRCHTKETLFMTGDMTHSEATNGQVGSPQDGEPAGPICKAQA
Put plainly: Inhibition of eledoisin binding to NK-2 receptor in rat vas deferens. The method in brief:
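Vas deferens from Sprague-Dawley rats (200–300 g), electrically stimulated contractions with supramaximal rectangular bipolar pulses. Eledoisin log dose-response curves; antagonism taken from rightward shift. pA2 by Schild regression over three or more antagonist concentrations, or apparent pA2 from one antagonist concentration via the standard Schild equation assuming unit slope.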

Another test deals with Substance-P receptor (Cavia porcellus, UniProt P30547). Put plainly: Tested for antagonist activity toward NK-1 receptor in guinea pig ileum against the agonist eledoisin (mean +/-, n=4). It is filed as functional, tissue-based. In short, it runs like this: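 Guinea pig (male Dunkin-Hartley, 300–400 g) small-intestine longitudinal muscle, isometric contraction in Krebs-Henseleit at 37 °C with atropine, mepyramine, methysergide (each 5 μM) and indomethacin (1 μM). Antagonism measured as rightward shift of log dose-response curves to eledoisin. pA2 from Schild regression (least squares, three or more antagonist concentrations, three or more observations each), or apparent pA2 at a single concentration assuming unit slope (mean of 3–4 observations).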
Sequence of Substance-P receptor (P30547 whole entry): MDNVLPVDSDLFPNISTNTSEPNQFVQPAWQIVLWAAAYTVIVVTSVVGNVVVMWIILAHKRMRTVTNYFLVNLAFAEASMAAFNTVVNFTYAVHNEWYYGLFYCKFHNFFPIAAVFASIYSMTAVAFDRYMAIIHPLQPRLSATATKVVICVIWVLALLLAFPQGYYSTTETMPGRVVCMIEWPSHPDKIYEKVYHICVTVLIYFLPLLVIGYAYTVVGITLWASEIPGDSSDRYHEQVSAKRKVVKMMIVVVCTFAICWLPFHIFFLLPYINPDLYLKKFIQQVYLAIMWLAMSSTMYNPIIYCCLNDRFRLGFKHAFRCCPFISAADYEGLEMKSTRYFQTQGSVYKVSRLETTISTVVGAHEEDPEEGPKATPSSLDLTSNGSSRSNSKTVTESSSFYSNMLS

Another test has as its target T2, Neuromedin-K receptor (Rattus norvegicus, UniProt P16177).
T2 sequence (P16177 whole entry): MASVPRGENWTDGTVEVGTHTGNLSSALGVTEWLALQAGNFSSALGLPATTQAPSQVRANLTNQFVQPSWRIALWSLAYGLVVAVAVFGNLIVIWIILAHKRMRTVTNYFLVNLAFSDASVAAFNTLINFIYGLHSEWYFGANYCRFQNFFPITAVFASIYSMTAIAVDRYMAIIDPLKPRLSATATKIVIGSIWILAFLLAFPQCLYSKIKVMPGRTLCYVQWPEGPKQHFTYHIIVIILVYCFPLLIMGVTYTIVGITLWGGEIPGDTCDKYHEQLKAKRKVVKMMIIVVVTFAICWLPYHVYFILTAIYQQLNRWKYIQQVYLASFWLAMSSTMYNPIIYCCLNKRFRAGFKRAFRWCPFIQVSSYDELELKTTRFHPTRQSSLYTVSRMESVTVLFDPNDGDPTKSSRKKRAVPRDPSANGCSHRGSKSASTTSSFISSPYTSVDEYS
Put plainly: Tested for antagonist activity toward NK-3 receptor in rat portal vein against the agonist eledoisin (mean +/-, n=4). The class given is functional. In short, it runs like this:
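Rat portal vein longitudinal strips; frequency and amplitude of myogenic contractions recorded. Antagonist activity derived from rightward shift of eledoisin log dose-response curves. pA2 by Schild regression, least squares, three or more antagonist concentrations, or apparent pA2 at a single antagonist concentration assuming unit slope (mean of three or four observations).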

For the compound `CSCC[C@@H]1NC(=O)[C@H](CC(C)C)N2C=C[C@@H](NC(=O)[C@H](Cc3ccccc3)NC(=O)[C@H](Cc3ccccc3)NC(=O)[C@H](CCC(N)=O)NC1=O)C2=O`, the Kb at Substance-K receptor was 15.8 µM. Still for that read-out and setting: then `CSCC[C@@H]1NC(=O)[C@H](CC(C)C)NC(=O)[C@H](Cc2ccccc2)NC(=O)[C@H](Cc2c[nH]c3ccccc23)NC(=O)[C@H](CCC(N)=O)NC1=O` (cyclo(FLMQW)), with 0.631 µM; and `CSCC[C@@H]1NC(=O)[C@H](CC(C)C)NC(=O)[C@H]2CCCN2C(=O)[C@H](Cc2ccccc2)NC(=O)[C@H](Cc2c[nH]c3ccccc23)NC(=O)[C@H](CCC(N)=O)NC1=O`, with 20 µM; and `CSCC[C@@H]1NC(=O)[C@H](CC(C)C)N2C=C[C@@H](NC(=O)[C@H](Cc3ccccc3)NC(=O)[C@](C)(c3cccc4ccccc34)NC(=O)[C@H](CCC(N)=O)NC1=O)C2=O`, with 2.51 µM. For `CSCC[C@@H]1NC(=O)[C@H](CC(C)C)NC(=O)CNC(=O)[C@H](Cc2ccccc2)NC(=O)[C@H](Cc2c[nH]c3ccccc23)NC(=O)[C@H](CCC(N)=O)NC1=O` (cyclo(FGLMQW)), the values for the Kb at Substance-K receptor, at Substance-P receptor and at Neuromedin-K receptor were 0.00794 µM, 2 µM and 7.94 µM, respectively. With `CSCC[C@@H]1NC(=O)[C@H](CC(C)C)NC(=O)[C@@H]2CCCN2C(=O)[C@H](Cc2ccccc2)NC(=O)[C@H](Cc2c[nH]c3ccccc23)NC(=O)[C@H](CCC(N)=O)NC1=O`, the Kb on Substance-K receptor was 15.8 µM.
